From ChEMBL document CHEMBL4229515, “A novel synthesis of 2-arylbenzimidazoles in molecular sieves-MeOH system and their antitubercular activity” (Bioorg Med Chem, 2018)
pIC50: −log10 of the molar value. ≈ marks a conversion by molar mass, not a printed value.

Tests used:
Mus musculus [1] = experiment: Acute toxicity in Swiss albino mouse assessed as effect on triglyceride levels at 50 mg/kg, po after 7 days (reference value: 45.21 +/- 2.95 mg/dL); format: organism-based; details: in vivo, 168 h
Mus musculus [2] = experiment: Acute toxicity in Swiss albino mouse assessed as effect on body weight at 300 mg/kg, po after 7 days (reference value: 28.25 +/- 0.54 g); format: organism-based; details: in vivo, 168 h
Mus musculus [3] = experiment: Acute toxicity in Swiss albino mouse assessed as effect on RBC count at 300 mg/kg, po after 7 days (reference value: 7.61 +/- 0.54 10^6/mm3); format: organism-based; details: in vivo, 168 h
Mus musculus [4] = experiment: Acute toxicity in Swiss albino mouse assessed as effect on albumin levels at 1000 mg/kg, po after 7 days (reference value: 3.53 +/- 0.35 mg/dL); format: organism-based; details: in vivo, 168 h
Mus musculus [5] = experiment: Acute toxicity in Swiss albino mouse assessed as effect on relative brain weight at 5 to 1000 mg/kg, po after 7 days; format: organism-based; details: in vivo, 168 h
Outline: (§1)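 Single acute oral dose of 5, 50, 300 or 1000 mg/kg body weight, with an untreated control group; n=6 mice per group. Animals observed for 7 days for morbidity, mortality, behaviour and body weight. At the end, blood and serum were analysed, and organs were examined grossly with absolute and relative weights. Data are mean±SE; P<0.05 was taken as significant versus control and the lower-dose groups.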

Mus musculus [6] = experiment: Acute toxicity in Swiss albino mouse assessed as effect on relative liver weight at 1000 mg/kg, po after 7 days; format: organism-based; details: in vivo, 168 h; outline: as §1
Mus musculus [7] = experiment: Acute toxicity in Swiss albino mouse assessed as effect on WBC count at 50 mg/kg, po after 7 days (reference value: 7.47 +/- 1.61 10^3/mm3); format: organism-based; details: in vivo, 168 h
Mus musculus [8] = experiment: Acute toxicity in Swiss albino mouse assessed as effect on SGOT levels at 5 mg/kg, po after 7 days (reference value: 15.11 +/- 1.25 U/L); format: organism-based; details: in vivo, 168 h
Mus musculus [9] = experiment: Acute toxicity in Swiss albino mouse assessed as effect on relative kidney weight at 5 to 1000 mg/kg, po after 7 days; format: organism-based; details: in vivo, 168 h; outline: as §1
Mus musculus [10] = experiment: Acute toxicity in Swiss albino mouse assessed as effect on absolute heart weight at 5 to 1000 mg/kg, po after 7 days; format: organism-based; details: in vivo, 168 h; outline: as §1
Mus musculus [11] = experiment: Acute toxicity in Swiss albino mouse assessed as effect on SGOT levels at 50 mg/kg, po after 7 days (reference value: 15.11 +/- 1.25 U/L); format: organism-based; details: in vivo, 168 h
[12] = test system: Mycobacterium tuberculosis; experiment: Antimycobacterial activity against Mycobacterium tuberculosis H37Rv by BACTEC 460 radiometric method; format: functional
Outline: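 Radiometric BACTEC assay against the H37Rv strain, run per a previously reported method. Positive controls were rifampicin, streptomycin and isoniazid. The MIC was read in µM.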

Mus musculus [13] = experiment: Acute toxicity in Swiss albino mouse assessed as depression at 1000 mg/kg, po measured over 7 days; format: organism-based; details: in vivo, 168 h; outline: as §1
Mus musculus [14] = experiment: Acute toxicity in Swiss albino mouse assessed as effect on relative spleen weight at 5 to 1000 mg/kg, po after 7 days; format: organism-based; details: in vivo, 168 h; outline: as §1
Mus musculus [15] = experiment: Acute toxicity in Swiss albino mouse assessed as effect on relative lung weight at 5 to 1000 mg/kg, po after 7 days; format: organism-based; details: in vivo, 168 h; outline: as §1
Mus musculus [16] = experiment: Acute toxicity in Swiss albino mouse assessed as effect on SGPT levels at 1000 mg/kg, po after 7 days (reference value: 16.08 +/- 1.38 U/L); format: organism-based; details: in vivo, 168 h
[17] = Acute toxicity in Swiss albino mouse assessed as mortality at 1000 mg/kg, po measured over 7 days; format: organism-based; details: in vivo, read-out: Activity; outline: as §1
Mus musculus [18] = experiment: Acute toxicity in Swiss albino mouse assessed as effect on absolute spleen weight at 5 to 1000 mg/kg, po after 7 days; format: organism-based; details: in vivo, 168 h; outline: as §1
[19] = molecular target: DNA gyrase subunit A/DNA gyrase subunit B (Mycobacterium tuberculosis (strain ATCC 25618 / H37Rv), UniProt P9WG45+P9WG47); experiment: Inhibition of Mycobacterium tuberculosis DNA gyrase supercoiling activity using relaxed pBR322 as substrate after 30 mins by agarose gel electrophoresis; format: protein-complex assay
Mus musculus [20] = experiment: Acute toxicity in Swiss albino mouse assessed as effect on relative liver weight at 5 to 300 mg/kg, po after 7 days; format: organism-based; details: in vivo, 168 h; outline: as §1
Mus musculus [21] = experiment: Acute toxicity in Swiss albino mouse assessed as change in morbidity up to 300 mg/kg, po measured over 7 days; format: organism-based; details: in vivo, 168 h; outline: as §1
Mus musculus [22] = experiment: Acute toxicity in Swiss albino mouse assessed as effect on body weight at 1000 mg/kg, po after 7 days (reference value: 28.25 +/- 0.54 g); format: organism-based; details: in vivo, 168 h
Mus musculus [23] = experiment: Acute toxicity in Swiss albino mouse assessed as effect on serum protein levels at 1000 mg/kg, po after 7 days (reference value: 0.10 +/- 0.004 mg/mL); format: organism-based; details: in vivo, 168 h
Mus musculus [24] = experiment: Acute toxicity in Swiss albino mouse assessed as effect on GSH levels per mg of tissue protein at 50 mg/kg, po after 7 days (reference value: 17.64 +/- 1.03 micromol); format: organism-based; details: in vivo, 168 h
Mus musculus [25] = experiment: Acute toxicity in Swiss albino mouse assessed as effect on serum protein levels at 5 mg/kg, po after 7 days (reference value: 0.10 +/- 0.004 mg/mL); format: organism-based; details: in vivo, 168 h
Mus musculus [26] = experiment: Acute toxicity in Swiss albino mouse assessed as effect on SGPT levels at 300 mg/kg, po after 7 days (reference value: 16.08 +/- 1.38 U/L); format: organism-based; details: in vivo, 168 h
Mus musculus [27] = experiment: Acute toxicity in Swiss albino mouse assessed as effect on WBC count at 5 mg/kg, po after 7 days (reference value: 7.47 +/- 1.61 10^3/mm3); format: organism-based; details: in vivo, 168 h
Mus musculus [28] = experiment: Acute toxicity in Swiss albino mouse assessed as effect on GSH levels per mg of tissue protein at 300 mg/kg, po after 7 days (reference value: 17.64 +/- 1.03 micromol); format: organism-based; details: in vivo, 168 h
Mus musculus [29] = experiment: Acute toxicity in Swiss albino mouse assessed as effect on cholesterol levels at 1000 mg/kg, po after 7 days (reference value: 89.73 +/- 10.76 mg/dL); format: organism-based; details: in vivo, 168 h
Mus musculus [30] = experiment: Acute toxicity in Swiss albino mouse assessed as effect on RBC count at 50 mg/kg, po after 7 days (reference value: 7.61 +/- 0.54 10^6/mm3); format: organism-based; details: in vivo, 168 h
Mus musculus [31] = experiment: Acute toxicity in Swiss albino mouse assessed as effect on tissue protein levels at 300 mg/kg, po after 7 days (reference value: 0.06 +/- 0.004 mg/mL); format: organism-based; details: in vivo, 168 h
Mus musculus [32] = experiment: Acute toxicity in Swiss albino mouse assessed as effect on ALKP levels at 5 mg/kg, po after 7 days (reference value: 219.20 +/- 5.9 U/L); format: organism-based; details: in vivo, 168 h
Mus musculus [33] = experiment: Acute toxicity in Swiss albino mouse assessed as effect on tissue protein levels at 1000 mg/kg, po after 7 days (reference value: 0.06 +/- 0.004 mg/mL); format: organism-based; details: in vivo, 168 h
Mus musculus [34] = experiment: Acute toxicity in Swiss albino mouse assessed as effect on triglyceride levels at 5 mg/kg, po after 7 days (reference value: 45.21 +/- 2.95 mg/dL); format: organism-based; details: in vivo, 168 h
Mus musculus [35] = experiment: Acute toxicity in Swiss albino mouse assessed as effect on albumin levels at 50 mg/kg, po after 7 days (reference value: 3.53 +/- 0.35 mg/dL); format: organism-based; details: in vivo, 168 h

Chain of DNA gyrase subunit A/DNA gyrase subunit B (P9WG45 whole entry): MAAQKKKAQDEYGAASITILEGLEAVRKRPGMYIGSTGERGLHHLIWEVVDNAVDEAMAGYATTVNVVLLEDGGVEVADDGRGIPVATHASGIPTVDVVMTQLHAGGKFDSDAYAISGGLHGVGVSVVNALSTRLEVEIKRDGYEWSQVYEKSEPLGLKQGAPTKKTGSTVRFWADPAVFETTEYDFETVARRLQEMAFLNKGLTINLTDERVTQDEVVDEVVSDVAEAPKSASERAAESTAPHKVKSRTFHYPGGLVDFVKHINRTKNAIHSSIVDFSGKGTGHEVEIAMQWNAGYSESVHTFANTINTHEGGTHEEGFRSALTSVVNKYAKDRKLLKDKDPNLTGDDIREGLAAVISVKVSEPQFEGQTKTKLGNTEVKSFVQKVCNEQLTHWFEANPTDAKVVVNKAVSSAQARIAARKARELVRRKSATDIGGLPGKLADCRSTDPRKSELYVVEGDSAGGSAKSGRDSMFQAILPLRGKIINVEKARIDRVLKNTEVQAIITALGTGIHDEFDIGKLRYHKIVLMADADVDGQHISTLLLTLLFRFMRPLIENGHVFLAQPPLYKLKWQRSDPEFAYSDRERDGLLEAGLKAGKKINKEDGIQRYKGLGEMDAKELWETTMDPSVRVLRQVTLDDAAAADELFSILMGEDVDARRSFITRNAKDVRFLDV
Chain of DNA gyrase subunit A/DNA gyrase subunit B (P9WG47 whole entry): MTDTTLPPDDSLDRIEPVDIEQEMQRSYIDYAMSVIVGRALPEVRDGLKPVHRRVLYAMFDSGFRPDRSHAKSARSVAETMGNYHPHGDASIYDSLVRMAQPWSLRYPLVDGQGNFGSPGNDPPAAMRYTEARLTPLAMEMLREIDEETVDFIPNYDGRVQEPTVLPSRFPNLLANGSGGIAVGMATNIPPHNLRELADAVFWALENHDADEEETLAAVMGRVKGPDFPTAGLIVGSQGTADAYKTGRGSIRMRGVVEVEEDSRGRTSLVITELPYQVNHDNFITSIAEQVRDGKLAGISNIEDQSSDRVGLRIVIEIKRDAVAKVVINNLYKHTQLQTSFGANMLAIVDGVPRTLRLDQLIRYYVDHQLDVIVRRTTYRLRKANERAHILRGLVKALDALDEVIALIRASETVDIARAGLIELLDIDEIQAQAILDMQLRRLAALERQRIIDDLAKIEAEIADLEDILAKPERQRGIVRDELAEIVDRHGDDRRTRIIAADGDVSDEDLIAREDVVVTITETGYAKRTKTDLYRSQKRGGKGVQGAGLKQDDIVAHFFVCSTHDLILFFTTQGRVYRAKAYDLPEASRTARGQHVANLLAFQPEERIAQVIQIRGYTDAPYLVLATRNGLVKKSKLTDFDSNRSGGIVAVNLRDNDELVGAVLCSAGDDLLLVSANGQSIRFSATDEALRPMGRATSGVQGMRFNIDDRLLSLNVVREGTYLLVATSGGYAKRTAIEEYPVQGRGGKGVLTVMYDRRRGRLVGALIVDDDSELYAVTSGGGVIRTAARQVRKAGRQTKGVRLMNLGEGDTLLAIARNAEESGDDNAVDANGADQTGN

For `COc1ccc2c(c1)nc(-c1ccccc1OC)n2Cc1ccccc1OC`, the Activity (Mus musculus [1]) was 41.98 mg/dL, the Activity (Mus musculus [2]) was 25.47 g and the Activity (Mus musculus [3]) was 6.87 10^6/mm3. The Activity (Mus musculus [4]) was 2.89 mg/dL, the Activity (Mus musculus [5]) was “Non-Toxic” and the Activity (Mus musculus [6]) was “Toxic”. The Activity (Mus musculus [7]) was 6.33 10^3/mm3, the Activity (Mus musculus [8]) was 11.96 U/L and the Activity (Mus musculus [9]) was “Non-Toxic”. The Activity (Mus musculus [10]) was “Non-Toxic”, the Activity (Mus musculus [11]) was 11.5 U/L and the MIC [12] was 16 µM (≈ 5.99 µg/mL). For the same molecule, the Activity (Mus musculus [13]) was “Non-Toxic”, the Activity (Mus musculus [14]) was “Non-Toxic” and the Activity (Mus musculus [15]) was “Non-Toxic”. For the same molecule, the Activity (Mus musculus [16]) was 11.72 U/L, the mortality at 168 h [17] was 50% and the Activity (Mus musculus [18]) was “Non-Toxic”. For the same molecule, the pIC50 [19] was 3.45, the Activity (Mus musculus [20]) was “Non-Toxic” and the Activity (Mus musculus [21]) was “Non-Toxic”. It also gave an Activity (Mus musculus [22]) of 22.86 g, an Activity (Mus musculus [23]) of 0.09 mg/mL and an Activity (Mus musculus [24]) of 17.1 µmol. The Activity (Mus musculus [25]) was 0.09 mg/mL, the Activity (Mus musculus [26]) was 12.26 U/L and the Activity (Mus musculus [27]) was 7.72 10^3/mm3. The Activity (Mus musculus [28]) was 19.37 µmol, the Activity (Mus musculus [29]) was 115.43 mg/dL and the Activity (Mus musculus [30]) was 7.44 10^6/mm3. For the same molecule, the Activity (Mus musculus [31]) was 0.05 mg/mL, the Activity (Mus musculus [32]) was 172.1 U/L and the Activity (Mus musculus [33]) was 0.05 mg/mL. The Activity (Mus musculus [34]) was 48.61 mg/dL and the Activity (Mus musculus [35]) was 3.58 mg/dL.
